For test [1], the system named is Candida albicans. Kind of test: Antifungal activity against wild type Candida albicans Al-1 after 48 hrs by NCCLS M27A method. Type of test: functional. A digest of the protocol:
(§1)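 Yeast-like strain grown on SD agar at 30 °C. One colony cultured overnight in SD broth at 30 °C to OD600 0.6–0.9, then diluted 1:5000 in SD broth. Broth microdilution from 20 mg/mL stocks in 95% EtOH, with 4-fold serial dilution and a no-compound negative column. Incubated 30 °C, 48 h. MIC is the lowest concentration giving ≥80% growth reduction.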

For test [2], the system named is Candida albicans. The test is described as follows: Antifungal activity against azole-resistant Candida albicans CN1A after 48 hrs by NCCLS M27A method. The class given is functional. The essentials:
as §1

Another test concerns Scheffersomyces shehatae. The test is described as follows: Antifungal activity against Candida shehatae after 48 hrs by NCCLS M27A method. Type of test: functional. The essentials:
as §1

The subject of test [3] is Candida albicans. Kind of test: Antifungal activity against azole-resistant Candida albicans D10 after 48 hrs by NCCLS M27A method. The class given is functional. The essentials:
as §1

The subject of test [4] is Candida albicans. Kind of test: Antifungal activity against wild type Candida albicans Al-1 in presence of dillapiol. The class given is functional. A digest of the protocol:
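Synergy run by a similar broth-microdilution MIC method in C. albicans Al-1. One-row 2-fold serial dilution starting at 1000 µg/mL, testing compound alone, dillapiol alone, and compound plus dillapiol (1:5). FIC is the MIC in combination divided by the MIC alone. FICI is the dillapiol FIC plus the compound FIC.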

In test [5] the test system is Candida albicans. Kind of test: Potentiation of drimane-type sesquiterpene-induced antifungal activity against wild type Candida albicans Al-1 assessed as fractional inhibition concentration index. Type of test: functional. A digest of the protocol: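 Broth microdilution in Sabouraud dextrose broth against C. albicans Al-1 (wild type), incubated at 30 °C for 48 h. Each sesquiterpene was tested alone, dillapiol alone, and the two combined at 1:5. A one-row 2-fold serial dilution started at 1000 µg/mL. MIC was the lowest concentration giving ≥80% growth reduction. FICI = FIC of dillapiol + FIC of compound, where FIC = MIC in combination / MIC alone.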

The subject of a further test is Exophiala dermatitidis. The test is described as follows: Antifungal activity against yeast-like Wangiella dermatitidis after 48 hrs by NCCLS M27A method.
The test system of another test is Saccharomyces cerevisiae. The test is described as follows: Antifungal activity against Saccharomyces cerevisiae after 48 hrs by NCCLS M27A method. The class given is functional. A digest of the protocol: as §1
Another test has as its system Cryptococcus neoformans. Kind of test: Antifungal activity against Cryptococcus neoformans after 48 hrs by NCCLS M27A method. The class given is functional. A digest of the protocol: as §1
A further test concerns Scedosporium boydii. Kind of test: Antifungal activity against Pseudallescheria boydii after 48 hrs by NCCLS M27A method. The class given is functional. The essentials: (§2)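 Filamentous fungi grown on Sabouraud dextrose (SD) agar at 30 °C. Hyphae-containing agar block blended in SD broth, then diluted 1:5000 in SD broth. Broth microdilution in SD broth from 20 mg/mL stocks in 95% EtOH, with 4-fold serial dilution and a no-compound negative column. Incubated 30 °C, 48 h. MIC is the lowest concentration giving ≥80% growth reduction.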

Another test has as its system Alternaria alternata. The test is described as follows: Antifungal activity against Alternaria alternata after 48 hrs by NCCLS M27A method. The class given is functional. A digest of the protocol:
as §2

Molecules are shown by their SMILES. ≈ marks a conversion by molar mass, not a printed value.

The term MIC denotes the least concentration at which growth counts as inhibited. Regarding `COc1ccc2cc3[n+](cc2c1OC)CCc1cc2c(cc1-3)OCO2.[Cl-]` [BERBERINE CHLORIDE], the MIC against Candida albicans [1] was found to be 31.3 µg/mL; with Candida albicans [2], 15.6 µg/mL; in the test on Scheffersomyces shehatae it was 7.8 µg/mL; against Candida albicans [3], 31.3 µg/mL; in the test on Candida albicans [4], 15.6 µg/mL; against Exophiala dermatitidis, 31.3 µg/mL. The MIC against Saccharomyces cerevisiae came to 78.1 µg/mL; in the test with Cryptococcus neoformans, 31.3 µg/mL; against Scedosporium boydii, 62.5 µg/mL; against Alternaria alternata, 125 µg/mL. In the test on Candida albicans [5], the “fractional inhibitory concentration index (FICI)” value came to 0.5.
As for `CC(=O)O[C@@H]1C=C(C=O)[C@](O)(C=O)[C@@]2(C)CCCC(C)(C)[C@H]12` [CINNAMODIAL], the minimal inhibitory concentration (MIC) is 62.5 µg/mL (≈ 203 µM) in the test with Candida albicans [1]; 62.5 µg/mL (≈ 203 µM) against Candida albicans [2]; 31.3 µg/mL (≈ 102 µM) in the test on Scheffersomyces shehatae; 15.6 µg/mL (≈ 50.6 µM) in the test with Candida albicans [3]; 15.6 µg/mL with Candida albicans [4]; 15.6 µg/mL (≈ 50.6 µM) against Exophiala dermatitidis. Also, the MIC is 31.3 µg/mL (≈ 102 µM) in the test with Saccharomyces cerevisiae, 31.3 µg/mL (≈ 102 µM) against Cryptococcus neoformans, 125 µg/mL (≈ 405 µM) against Scedosporium boydii and 3.9 µg/mL (≈ 12.6 µM) in the test on Alternaria alternata. The “fractional inhibitory concentration index (FICI)” value in the test on Candida albicans [5] is recorded as 0.3.
Consider `CC(=O)O[C@@H]1C=C2C(=O)OC[C@]2(O)[C@@]2(C)CCCC(C)(C)[C@H]12` [CINNAMOSMOLIDE], for which the MIC was 1250 µg/mL (≈ 4050 µM) against Candida albicans [1]; 23.4 µg/mL (≈ 75.9 µM) in the test on Candida albicans [2]; 625 µg/mL (≈ 2030 µM) against Scheffersomyces shehatae; 156 µg/mL (≈ 506 µM) against Candida albicans [3]; 313 µg/mL (≈ 1020 µM) against Exophiala dermatitidis; 1250 µg/mL (≈ 4050 µM) against Saccharomyces cerevisiae. In addition, the MIC against Cryptococcus neoformans amounted to 625 µg/mL (≈ 2030 µM); against Scedosporium boydii, 78.1 µg/mL (≈ 253 µM).
`C=CCc1cc2c(c(OC)c1OC)OCO2` [DILLAPIOLE] displayed an MIC against Candida albicans [1] of 500 µg/mL (≈ 2250 µM).
Turning to `CC(=O)N1CCN(c2ccc(OCC3COC(Cn4ccnc4)(c4ccc(Cl)cc4Cl)O3)cc2)CC1` (centres undefined) [KETOCONAZOLE], the MIC amounted to 0.4 µg/mL (≈ 0.753 µM) against Candida albicans [1]; 93.8 µg/mL (≈ 177 µM) against Candida albicans [2]; 93.8 µg/mL (≈ 177 µM) in the test with Candida albicans [3]; 31.3 µg/mL (≈ 58.9 µM) in the test on Exophiala dermatitidis; 1.2 µg/mL (≈ 2.26 µM) against Saccharomyces cerevisiae; 0.04 µg/mL (≈ 0.0753 µM) in the test with Cryptococcus neoformans. The compound also returned an MIC with Scedosporium boydii of 93.8 µg/mL (≈ 177 µM).
`CC1(C)CCC[C@@]2(C)[C@H]1[C@@H](O)C=C(C=O)[C@]2(O)C=O` [MUKAADIAL]: the MIC with Candida albicans [1] was determined as 1000 µg/mL (≈ 3750 µM); with Candida albicans [4], 250 µg/mL. The “fractional inhibitory concentration index (FICI)” value in the test on Candida albicans [5] was 0.8.
The matching figures for `CC(=O)O[C@H]1C=C(C=O)[C@](O)(C=O)[C@@]2(C)[C@H](OC(C)=O)CCC(C)(C)[C@H]12` [PARRITADIAL]: 1000 µg/mL (≈ 2730 µM), 250 µg/mL and 1.5.

Values taken from ChEMBL document CHEMBL1142598, “Phytochemistry and antifungal properties of the newly discovered tree Pleodendron costaricense” (2006).
